# Assays:
# [1] = system: Vero; experiment: Inhibition of West Nile viral Rluc-Neo-Rep in Vero cells; format: functional, cell-based; conditions: Chlorocebus sabaeus
# Outline: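 Vero cells containing the Rluc-Neo-Rep replicon, used to check cell-line dependence; inhibition measured as suppression of Renilla luciferase signal, EC50 in µM.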
# [2] = system: BHK-21; experiment: Inhibition of West Nile virus VLP replicon in BHK21 cell line; format: functional, cell-based; conditions: Mesocricetus auratus
# Outline: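 Naive BHK-21 cells infected with virus-like particles, made by expressing WNV structural proteins in cells carrying the Rluc-Neo-Rep replicon, which package replicon RNA. This captures entry and replication but not assembly. Inhibition is read as suppression of Renilla luciferase signal. Compounds were given in 1% DMSO final, and EC50 is in µM.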
# [3] = system: West Nile virus; experiment: Inhibition of West Nile viral Rluc-Neo-Rep in BHK21 cell line; format: functional, organism-based; conditions: BHK-21
# Outline: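 BHK-21 cell line stably carrying Rluc-Neo-Rep replicon; inhibition read as suppression of Renilla luciferase signal. Initial screen at 30 µM, 1% DMSO final; EC50 (µM) then determined.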
# [4] = system: West Nile virus; experiment: Inhibition of Rluc-FL-WNV replicon in Vero cells; format: functional, organism-based
# Outline: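 Vero cells infected with full-length WNV carrying Renilla luciferase reporter (Rluc-FL-WNV), covering entry, replication and assembly; inhibition read as suppression of luciferase signal. Compounds first screened at 30 µM in 1% DMSO final, then EC50 (µM) determined.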
# [5] = system: Vero; experiment: Cytotoxicity against Vero cells by MTT assay; format: functional; conditions: Chlorocebus sabaeus
# Outline: (§1)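 MTT cytotoxicity assay run in BHK-21 and Vero cells on compounds giving >50% Rluc inhibition in the primary screens; CC50 reported in µM.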
# [6] = Therapeutic index (CC50/EC50) in Vero cells; format: cell-based; conditions: monkey, read-out: Ratio CC50/EC50
# Outline: (§2)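 TI computed as CC50/EC50, using MTT CC50 and replicon EC50 in BHK-21 cells, or MTT CC50 and Rluc-FL-WNV EC50 in Vero cells.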
# [7] = system: BHK-21; experiment: Cytotoxicity against BHK21 cell line by MTT assay; format: functional; conditions: Mesocricetus auratus; outline: as §1
# [8] = Therapeutic index (CC50/EC50) in BHK21 cells; format: cell-based, BHK-21; conditions: hamster, read-out: Ratio CC50/EC50; outline: as §2
# [9] = system: West Nile virus; experiment: Activity against West Nile virus RlucRep RNA synthesis in BHK21 cells at 33 uM, 72 hr post transfection; format: functional, BHK-21
# Outline: (§3)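 BHK cells transfected with WN RlucRep RNA (transient replicon), incubated with compound at 33 or 100 µM; luciferase read at 2, 4 and 72 h post-transfection. 2 and 4 h signals report viral translation, 72 h reports RNA synthesis. Activity given as percent of luciferase signal versus mock-treated transfection; average of two to three experiments.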
# [10] = system: West Nile virus; experiment: Activity against West Nile virus RlucRep RNA translation in BHK21 cells at 100 uM, 4 hr post transfection; format: functional, BHK-21; outline: as §3
# [11] = system: West Nile virus; experiment: Inhibition of West Nile virus in Vero cells at 0.4 uM; values are per cent of control
# [12] = system: West Nile virus; experiment: Inhibition of West Nile virus in Vero cells at 3.7 uM; values are per cent of control
# [13] = system: West Nile virus; experiment: Inhibition of West Nile virus in vero cells at 11 uM; values are per cent of control
# [14] = system: West Nile virus; experiment: Activity against West Nile virus RlucRep RNA translation in BHK21 cells at 33 uM, 2 hr post transfection; format: functional, BHK-21; outline: as §3
# [15] = system: West Nile virus; experiment: Inhibition of West Nile virus in Vero cells at 100 uM; values are per cent of control
# [16] = system: West Nile virus; experiment: Inhibition of West Nile virus in Vero cells at 1.2 uM; values are per cent of control
# [17] = system: West Nile virus; experiment: Activity against West Nile virus RlucRep RNA translation in BHK21 cells at 33 uM, 4 h post transfection; format: functional, BHK-21; outline: as §3
# [18] = system: West Nile virus; experiment: Inhibition of West Nile virus in Vero cells at 33 uM; values are per cent of control
# [19] = system: West Nile virus; experiment: Activity against West Nile virus RlucRep RNA synthesis in BHK21 cells at 100 uM, 72 h post transfection; format: functional, BHK-21; outline: as §3
# [20] = system: West Nile virus; experiment: Activity against West Nile virus RlucRep RNA translation in BHK21 cells at 100 uM, 2 hr post transfection; format: functional, BHK-21; outline: as §3
SMILES,EC50 [1] [µM],EC50 [2] [µM],EC50 [3] [µM],EC50 [4] [µM],CC50 [5] [µM],selectivity ratio [6],CC50 [7] [µM],selectivity ratio [8],Activity [9] [%],Activity [10] [%],remaining activity at 0.4 µM [11] [%],remaining activity at 3.7 µM [12] [%],remaining activity at 11 µM [13] [%],Activity [14] [%],remaining activity at 100 µM [15] [%],remaining activity at 1.2 µM [16] [%],Activity [17] [%],remaining activity at 33 µM [18] [%],Activity [19] [%],Activity [20] [%]
COc1c(C)c2c(c(O)c1C/C=C(\C)CCC(=O)O)C(=O)OC2 [MYCOPHENOLIC ACID],0.08,0.04,1.4,0.04,,,,,,,,,,,,,,,,
CN1CCN(C(=O)c2ccc3nc4ccccc4c(NCCc4c[nH]c5ccccc45)c3c2)CC1,,27,28,25,65,2.6,170,6.1,,,,,,,,,,,,
CN1CCN(C(=O)c2ccc3c(Oc4ccccc4)c4ccccc4nc3c2)CC1,,18,28,28,40,1.4,100,3.6,,,,,,,,,,,,
CN1CCN(Cc2ccc3c(c2)Oc2ccccc2C3O)CC1 (stereo unspecified),,4,13.5,10,50,5,325,24,,,,,,,,,,,,
NC(=O)c1ncn([C@@H]2O[C@H](CO)[C@@H](O)[C@H]2O)n1 [RIBAVIRIN],119,1.1,18,30,,,,,,,,,,,,,,,,
O=C(c1cccc2c(NC3CCN(Cc4ccccc4)CC3)c3ccccc3nc12)N1CCOCC1,,20,20,> 30,90,< 3,300,15,,,,,,,,,,,,
CN1CCN(C(=O)c2ccc3nc4ccccc4c(NC4CCN(Cc5ccccc5)CC4)c3c2)CC1,,25,28,25,80,3.2,100,3.6,,,,,,,,,,,,
CCN(CC)C(=O)c1ccc2c(NC3CCN(Cc4ccccc4)CC3)c3ccccc3nc2c1,,6,12.5,20,55,2.7,150,12,,,,,,,,,,,,
CN1CCN(C(=O)c2ccc3c(NCCc4c[nH]c5ccccc45)c4ccccc4nc3c2)CC1,,10,13.7,> 30,45,< 1.5,150,11,,,,,,,,,,,,
CCN(CC)C(=O)c1cccc2c(NC3CCN(Cc4ccccc4)CC3)c3ccccc3nc12,,20,8,22,75,3.4,350,44,,,,,,,,,,,,
CN1CCN(Cc2ccc3c(c2)Oc2ccccc2C3)CC1,,28,> 30,> 30,90,< 3,200,< 6.7,,,,,,,,,,,,
CCN(CC)C(=O)c1ccc2nc3ccccc3c(NCCc3c[nH]c4ccccc34)c2c1,,20,25,15,75,5,110,4.4,,,,,,,,,,,,
CCN(CC)C(=O)c1cccc2c(NCCc3c[nH]c4ccccc34)c3ccccc3nc12,,9,9.2,20,50,2.5,150,16,,,,,,,,,,,,
CN1CCN(C(=O)c2ccc3c(NC4CCN(Cc5ccccc5)CC4)c4ccccc4nc3c2)CC1,,8,15.5,30,80,2.7,150,9.7,,,,,,,,,,,,
O=C(Cc1ccc(Cl)cc1)N1N=C(c2cccs2)CC1c1ccc([N+](=O)[O-])cc1 (stereo unspecified),7,8,11,25,> 300,> 12,> 300,> 27,12,93,100,90,55,80,23,92,92,23,16,81
CN1CCN(c2cc(-c3ccc(C(C)(C)C)cc3)c3ccccc3n2)CC1,,20,17,30,25,0.8,110,6.5,,,,,,,,,,,,
CN1CCN(C(=O)c2cccc3c(NCCc4c[nH]c5ccccc45)c4ccccc4nc23)CC1,,17,10.5,18,50,2.8,150,14,,,,,,,,,,,,
CN1CCN(C(=O)c2cccc3c(NC4CCN(Cc5ccccc5)CC4)c4ccccc4nc23)CC1,,20,15,22,80,3.6,300,20,,,,,,,,,,,,
O=C(c1ccccc1)N1N=C(c2cccs2)CC1c1ccc(Cl)cc1 (stereo unspecified),15,15,17,23,> 300,> 13,> 300,> 18,,,,,,,,,,,,
